From PubChem BioAssay come the findings set out here.

Active and inactive are the calls of the source.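 How the source made its calls, unless noted: active means viability at or under a set limit in both replicates, limit being median viability minus 3 SD (cut at about 48% in these data, passing the limit was not always enough); inconclusive means at or under the limit in just one replicate; inactive means at or above the limit in both replicates.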

Assay [1] is described as follows: reducers of endogenous Her2 protein level, primary screen, SKBR3 breast tumor cells, AlphaScreen, ATP viability (AID 461;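 active means Her2 level under about 52% in both replicate screens, with viability over 70% of control, limit read from the data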;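 on Her2 level: lower value means less Her2 protein in the cells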;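 on viability: percent of carrier control wells set as 100% viability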). The conditions noted are these: 18-24 h, measured here: SKBR3 viability, ATP luminescence, at 10 µM. A general note: Alpha assays give light when donor and acceptor beads are brought close together.
Assay [2] deals with Receptor tyrosine-protein kinase erbB-2 (Homo sapiens) (UniProt P04626). The assay is described as above. As to conditions: 18-24 h, at 10 µM, stronger effect = lower value.
Sequence of Receptor tyrosine-protein kinase erbB-2 (Homo sapiens) (P04626 whole entry, looked up): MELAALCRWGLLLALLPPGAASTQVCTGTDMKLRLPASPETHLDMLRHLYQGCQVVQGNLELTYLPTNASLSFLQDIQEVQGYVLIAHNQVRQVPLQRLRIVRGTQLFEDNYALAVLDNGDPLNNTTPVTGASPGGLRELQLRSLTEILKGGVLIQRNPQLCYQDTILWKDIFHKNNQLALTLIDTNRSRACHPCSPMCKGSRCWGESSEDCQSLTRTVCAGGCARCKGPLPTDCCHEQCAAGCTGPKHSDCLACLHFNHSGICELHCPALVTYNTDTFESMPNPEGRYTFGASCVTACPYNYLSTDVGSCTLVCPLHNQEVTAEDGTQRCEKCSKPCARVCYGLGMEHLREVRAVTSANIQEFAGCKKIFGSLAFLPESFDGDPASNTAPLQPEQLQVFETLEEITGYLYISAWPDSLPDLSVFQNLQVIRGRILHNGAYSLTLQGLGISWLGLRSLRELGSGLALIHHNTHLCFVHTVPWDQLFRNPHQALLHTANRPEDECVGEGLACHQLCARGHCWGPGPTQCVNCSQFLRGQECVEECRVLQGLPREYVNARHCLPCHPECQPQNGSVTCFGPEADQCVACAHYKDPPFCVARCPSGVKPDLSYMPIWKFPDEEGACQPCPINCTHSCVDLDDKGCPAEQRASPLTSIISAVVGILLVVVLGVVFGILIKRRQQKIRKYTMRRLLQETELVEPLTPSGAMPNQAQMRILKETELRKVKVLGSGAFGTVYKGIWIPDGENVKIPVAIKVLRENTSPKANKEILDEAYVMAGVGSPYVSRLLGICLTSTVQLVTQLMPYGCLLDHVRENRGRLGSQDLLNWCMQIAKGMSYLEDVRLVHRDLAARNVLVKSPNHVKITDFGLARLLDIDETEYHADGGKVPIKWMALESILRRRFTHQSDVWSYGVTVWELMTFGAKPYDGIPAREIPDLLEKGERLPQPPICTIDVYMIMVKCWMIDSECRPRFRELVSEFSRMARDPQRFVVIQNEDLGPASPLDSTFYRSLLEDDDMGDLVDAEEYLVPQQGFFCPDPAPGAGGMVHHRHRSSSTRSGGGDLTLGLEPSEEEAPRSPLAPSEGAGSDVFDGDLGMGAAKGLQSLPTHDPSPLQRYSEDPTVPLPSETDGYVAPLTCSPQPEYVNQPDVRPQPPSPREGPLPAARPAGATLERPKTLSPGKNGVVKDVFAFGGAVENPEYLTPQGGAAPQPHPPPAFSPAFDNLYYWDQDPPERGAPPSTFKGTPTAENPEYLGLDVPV
Assay [3] can be described thus: SK-BR-3 cell growth inhibitors, pilot screen, 24 h, human (AID 572;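 active means viability at or below 10% of carrier control in both of two separate runs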;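 further: compound exposure lasted between 18 and 24 h rather than exactly 24 h; 100% = carrier-treated control wells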). As to conditions: SK-BR-3 viability, CellTiter-Glo luminescence, at 10 µM, stronger effect = lower value. In general terms: Cellular ATP, detected with luciferase, serves as a proxy for viable cell number.
A short description of assay [4]: HUVEC growth inhibition – cell-based, human, primary screen (AID 575;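 active means viability at or below 30% in both replicate assays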;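 further: 100% = median of untreated cell wells with 0.1% DMSO on each plate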). As to conditions: HUVEC proliferation, CellTiter-Glo luminescence, 72 h; at 10 µM; stronger effect = lower value. The method in brief: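 Test system: primary human umbilical vein endothelial cells. Quantity: 1250 cells/well. Compound: single 10 µM dose, 0.1% DMSO, from 5x medium stock. Timing: 72 h treatment at 37 °C. Detection: ATP-based CellTiter-Glo luminescent read. Benchmarks: vehicle and MePR control wells. Format: 384-well plates coated with collagen.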

The nature of assay [5]: growth inhibitors of H69AR lung tumor, primary screen, human, duplicate replicates (AID 580).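 Further: 100% = mean luminescence of untreated wells and 0% = no signal.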 The conditions noted are these: H69AR lung tumor cells viability, ATP luminescence, 72 h; at 10 µM; stronger effect = lower value.
A short description of assay [6]: reversal of MRP1-mediated doxorubicin resistance, pilot screen, H69AR cells, doxorubicin co-treatment (AID 601;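 active means viability loss from added drug above about 55%, and viability with drug at most 40%, in both replicates, limit read from the data, passing the limit was not always enough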). The conditions noted are these: CellTiter-Glo, 72 h, at 10 µM; for differential viability (reversal): stronger effect = higher value.
Assay [7] is described as follows: 384-well plate pilot, post-Golgi transport modulator project, inhibition of yeast transport mutant growth (AID 636; in the data active means inhibition above about 31%). The conditions noted are these: absorbance 615 nm, about 18 h, stronger effect = higher value.
The nature of assay [8]: growth suppression of yeast trafficking mutant, preliminary HTS, modulators of trafficking downstream of Golgi apparatus project, 1536-format plate, OD 615 nm (AID 637; in the data active means inhibition above about 30%). As to conditions: yeast transport mutant growth, absorbance 615 nm, 18 h; stronger effect = higher value.
[9] abbreviates: H69AR cells + 2 uM doxorubicin, measured here: viability with 2 uM doxorubicin, stronger effect = lower value.
Where [10] appears, read: H69AR cells, compound alone cytotoxicity.

One may read the viability as a read-out of living cells in per cent, often relative to untreated cells. One may read the inhibition as the change of the read-out against control, counted positive when it falls.

For `Nc1ccc(-n2c(N)c(C(=O)NCc3ccc4c(c3)OCO4)c3nc4ccccc4nc32)cc1`, the viability was 72.5% in assay [1]; 72.5% (inactive) in assay [3]; 64.6% (inactive) in assay [4]; 55.5% (inactive) in assay [5]; 72.9% in assay [6] (setting [9]); 55.5% in assay [6] (setting [10]). The Her2 level in assay [2] is 66.5% (inactive). For the same molecule, in assay [6] (H69AR cells + 2 uM doxorubicin), the differential viability (reversal) is -17.4% (inactive). For the same molecule, the inhibition in assay [7] was -1.73% (inactive); in assay [8] it was 6.61% (inactive).
Regarding `COCc1cc(C)c2c(N)c(C#N)sc2n1`, the viability in assay [1] is 88%; in assay [3] it was 88% (inactive); in assay [4], 91.5% (inactive); in assay [5], 99.6% (inactive); in assay [6] (setting [9]) it was 84.3%; in assay [6] (setting [10]), 99.6%. Also, the Her2 level in assay [2] is 100% (inactive). Besides, the differential viability (reversal) in assay [6] (H69AR cells + 2 uM doxorubicin) was 15.3% (inactive). Also, the inhibition is -1.32% (inactive) in assay [7] and -2.55% (inactive) in assay [8].
For the molecule `CCCCC(=O)Nc1nn(CCC)c2nc3ccccc3cc12`, the viability in assay [1] was 94%; in assay [3], 94% (inactive); in assay [4], 92.5% (inactive); in assay [5], 96.1% (inactive); in assay [6] (setting [9]) it was 102%; in assay [6] (setting [10]) it was 96.1%. Moreover, the Her2 level in assay [2] is 92% (inactive). The differential viability (reversal) in assay [6] (H69AR cells + 2 uM doxorubicin) was -5.81% (inactive). The inhibition in assay [7] was -1.97% (inactive); in assay [8], 6.23% (inactive).
Regarding `O=C(NCC(c1cccnc1)N1CCOCC1)c1ccco1` (stereo not given), the viability in assay [1] is 97%; in assay [3], 97% (inactive); in assay [4] it was 106% (inactive); in assay [5], 98.9% (inactive); in assay [6] (setting [9]), 90.6%; in assay [6] (setting [10]), 98.9%. For the same molecule, in assay [2], the Her2 level was 71% (inactive). Besides, the differential viability (reversal) in assay [6] (H69AR cells + 2 uM doxorubicin) was 8.38% (inactive). For the same molecule, the inhibition in assay [7] was -4.87% (inactive); in assay [8] it was 1.17% (inactive).
For the molecule `CC1CN(Cc2nc3c(c(=O)[nH]c(=O)n3C)n2CC(N)=O)CC(C)O1` (stereo not given), the viability in assay [1] was 99.5%; in assay [3], 99.5% (inactive); in assay [4] it was 88.6% (inactive); in assay [5], 102% (inactive); in assay [6] (setting [9]), 92.4%; in assay [6] (setting [10]), 102%. In assay [2], the Her2 level was 97.5% (inactive). Moreover, in assay [6] (H69AR cells + 2 uM doxorubicin), the differential viability (reversal) is 9.96% (inactive). Also, the inhibition is 0.51% (inactive) in assay [7] and 0.67% (inactive) in assay [8].
Consider `CC(C)(C)C(=O)/C=C(\N)c1ccccn1`, for which the viability in assay [1] was 102%; in assay [3], 102% (inactive); in assay [4] it was 119% (inactive); in assay [5], 100% (inactive); in assay [6] (setting [9]) it was 97.8%; in assay [6] (setting [10]) it was 100%. Also, the Her2 level in assay [2] was 94.5% (inactive). For the same molecule, in assay [6] (H69AR cells + 2 uM doxorubicin), the differential viability (reversal) was 2.67% (inactive). The results for the inhibition in assay [7] and in assay [8] were -1.04% (inactive) and -4.92% (inactive), respectively.
As to `O=C(CSc1nc2ncccc2[nH]1)Nc1ccc2c(c1)OCCO2`, the viability was 108% in assay [1]; 108% (inactive) in assay [3]; 85.6% (inactive) in assay [4]; 82% (inactive) in assay [5]; 82.4% in assay [6] (setting [9]); 82% in assay [6] (setting [10]). Besides, the Her2 level in assay [2] was 118% (inactive). Moreover, in assay [6] (H69AR cells + 2 uM doxorubicin), the differential viability (reversal) was -0.395% (inactive). Moreover, the inhibition in assay [7] was -2.86% (inactive); in assay [8], -0.82% (inactive).
Turning to `COC(=O)[C@H](C)NC(=O)NCc1ccc(F)cc1`, the viability in assay [1] is 102%; in assay [3], 102% (inactive); in assay [4] it was 102% (inactive); in assay [5], 95.3% (inactive); in assay [6] (setting [9]), 104%; in assay [6] (setting [10]), 95.3%. Besides, the Her2 level in assay [2] was 95% (inactive). The differential viability (reversal) in assay [6] (H69AR cells + 2 uM doxorubicin) is -8.8% (inactive). For the same molecule, the inhibition is -2.21% (inactive) in assay [7] and -1.43% (inactive) in assay [8].
`Oc1ccc2cccnc2c1`: the viability in assay [1] is 94.5%; in assay [3], 94.5% (inactive); in assay [4], 107% (inactive); in assay [5], 106% (inactive); in assay [6] (setting [9]) it was 100%; in assay [6] (setting [10]) it was 106%. The Her2 level in assay [2] was 108% (inactive). Moreover, the differential viability (reversal) in assay [6] (H69AR cells + 2 uM doxorubicin) was 5.68% (inactive). Also, the inhibition in assay [7] is -4.8% (inactive); in assay [8] it was -8.41% (inactive).
For the molecule `Cc1ccc(S(=O)(=O)N2CCCC2C(=O)OCc2nc3ccccc3s2)cc1` (stereo not given), the viability in assay [1] was 85.5%; in assay [3] it was 85.5% (inactive); in assay [4], 79.7% (inactive); in assay [5], 99.2% (inactive); in assay [6] (setting [9]), 99.1%; in assay [6] (setting [10]), 99.2%. Also, the Her2 level in assay [2] is 80.5% (inactive). In addition, the differential viability (reversal) in assay [6] (H69AR cells + 2 uM doxorubicin) is 0.14% (inactive). The inhibition in assay [7] is -7.95% (inactive); in assay [8] it was -5.4% (inactive).
Consider `COc1ccccc1CN1C(=S)SC(C)(C)C1NO` (stereo not given), for which the viability in assay [1] is 100%; in assay [3] it was 100% (inactive); in assay [4] it was 73.8% (inactive); in assay [5] it was 98.3% (inactive); in assay [6] (setting [9]), 89.6%; in assay [6] (setting [10]), 98.3%. Further, in assay [2], the Her2 level was 93.5% (inactive). The differential viability (reversal) in assay [6] (H69AR cells + 2 uM doxorubicin) is 8.72% (inactive). In addition, the inhibition is -3.73% (inactive) in assay [7] and 2.42% (inactive) in assay [8].
For `COCCNC(=O)CC(NS(=O)(=O)c1ccc(NC(C)=O)cc1)C(C)C` (stereo not given), the viability in assay [1] was 97%; in assay [3], 97% (inactive); in assay [4] it was 81.2% (inactive); in assay [5], 95.1% (inactive); in assay [6] (setting [9]), 83.7%; in assay [6] (setting [10]), 95.1%. For the same molecule, the Her2 level in assay [2] is 122% (inactive). Moreover, the differential viability (reversal) in assay [6] (H69AR cells + 2 uM doxorubicin) is 11.4% (inactive). Besides, the inhibition is -4.74% (inactive) in assay [7] and 5% (inactive) in assay [8].
As to `CCN(CC)S(=O)(=O)c1cccc(-c2nnc(SCC(N)=O)n2CCc2ccccc2)c1`, the viability was 102% in assay [1]; 102% (inactive) in assay [3]; 91% (inactive) in assay [4]; 74.7% (inactive) in assay [5]; 84% in assay [6] (setting [9]); 74.7% in assay [6] (setting [10]). Further, the Her2 level in assay [2] was 108% (inactive). Also, the differential viability (reversal) in assay [6] (H69AR cells + 2 uM doxorubicin) is -9.28% (inactive). Moreover, the figures for the inhibition in assay [7] and in assay [8] were -2.21% (inactive) and -6.35% (inactive), respectively.
For the molecule `Clc1ccc(SCCn2ccnc2)cc1`, the viability was 96% in assay [1]; 96% (inactive) in assay [3]; 94.3% (inactive) in assay [4]; 96.2% (inactive) in assay [5]; 84.3% in assay [6] (setting [9]); 96.2% in assay [6] (setting [10]). Further, the Her2 level in assay [2] was 96% (inactive). The differential viability (reversal) in assay [6] (H69AR cells + 2 uM doxorubicin) is 11.8% (inactive). Further, the inhibition was -6.22% (inactive) in assay [7] and -10.2% (inactive) in assay [8].
